Published values from different studies.
Protocols differ between the studies behind these lines.
Cell line: A549
Read-out: cell growth or viability
Method: CCK-8

| SMILES | conditions | quantity | result |
| --- | --- | --- | --- |
| NCCC(=O)Nc1ccccc1/N=c1\cc(-c2ccc3nc(N)oc3c2)oc2ccc(F)cc12 | 1 µM | inhibition | 42.4% |
| COc1ccc(NC(=O)Nc2cccc(-c3cn(Cc4ccc(C)cc4)nn3)c2)cc1 | 50 µM, 72 h | viability | 190% |
| O=C(Nc1ccccc1/N=c1\cc(-c2ccc3c(c2)OCO3)oc2ccccc12)N1CCNCC1 | 1 µM | inhibition | -6.54% |
| Cc1ccccc1Cn1cc(-c2cccc(NC(=O)Nc3ccc(F)cc3)c2)nn1 | 20 µM, 72 h | viability | 114% |
| CC(C)(C)[C@H](N)C(=O)Nc1ccccc1/N=c1\cc(-c2ccc3c(c2)OCCO3)oc2cc(F)ccc12 | 1 µM | inhibition | -4.38% |
| O=C(Nc1ccc(-c2cn(Cc3ccc(Cl)cc3)nn2)cc1)Nc1ccccc1Br | 20 µM, 72 h | viability | 102% |
| CCCCn1cnc2ccc(-c3ccc(NC(=O)Nc4ccc(F)cc4)nc3)cc2c1=O | 72 h | IC50 | 0.79 µM |
| O=C(Nc1ccc(Cl)cc1)Nc1ccc(-c2cn(Cc3ccc(Cl)cc3)nn2)cc1 | 50 µM, 72 h | viability | 79.6% |
| CCCCC(=O)Nc1ncc(-c2ccc3ncn(CCC)c(=O)c3c2)cn1 | 72 h | IC50 | 1.25 µM |
| COc1ccc(NC(=O)Nc2cccc(-c3cn(Cc4ccccc4C)nn3)c2)cc1 | 20 µM, 72 h | viability | 137% |
| COc1ccc2/c(=N/c3ccccc3NC(=O)[C@@H](N)C(C)(C)C)cc(-c3ccc4c(c3)OCO4)oc2c1 | 1 µM | inhibition | -3.68% |
| CCCCn1cnc2ccc(-c3ccc(NC(=O)Nc4ccccc4)nc3)cc2c1=O | 72 h | IC50 | 1.24 µM |
